Measured values as given in paper PMC5730044 (International journal of medical microbiology : IJMM, 2014).
Converted amounts (≈) assume the structure as drawn.

Key:
S. pneumoniae CJ9400 [1] = assay: Biofilm inhibition assay; format: cell-based; conditions: CJ9400, TSB, 24 h
S. pneumoniae DSM20566 [2] = assay: Minimal bactericidal concentration; format: cell-based; conditions: viability reduced by ≥99.9%
[3] = Erythrocyte hemolysis assay; format: cell-based, human; conditions: human, erythrocytes
human erythrocytes = assay: Erythrocyte hemolysis assay; format: cell-based; conditions: observed in HA assay with D39 protein
S. pneumoniae CF8919 [4] = assay: Biofilm inhibition assay; format: cell-based; conditions: CF8919, TSB, 24 h
[5] = system: pneumococcal NA of strain DSM20566; assay: Lectin-based hemagglutination; format: cell-based, S. pneumoniae; conditions: minimal NA inhibitory concentration
S. pneumoniae CF6937 [6] = assay: Broth microdilution assay; format: cell-based; conditions: Streptococcus pneumoniae, CF6937, 18 h, read-out: 90% minimal inhibitory concentration
S. pneumoniae CF6937 [7] = assay: Minimal bactericidal concentration; format: cell-based; conditions: viability reduced by ≥99.9%
S. pneumoniae BC57 [8] = assay: Broth microdilution assay; format: cell-based; conditions: Streptococcus pneumoniae, BC57, 18 h, read-out: 90% minimal inhibitory concentration
S. pneumoniae BC7326 [9] = assay: Broth microdilution assay; format: cell-based; conditions: Streptococcus pneumoniae, BC7326, 18 h, read-out: 90% minimal inhibitory concentration
S. pneumoniae DSM14378 [10] = assay: Biofilm inhibition assay; format: cell-based; conditions: DSM14378, TSB, 24 h
S. pneumoniae BC57 [11] = assay: Biofilm inhibition assay; format: cell-based; conditions: BC57, TSB, 24 h
S. pneumoniae [12] = assay: Broth microdilution assay; format: cell-based; conditions: Streptococcus pneumoniae, read-out: MIC90 values
How it was run: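 Pneumococci were pre-grown in BHI with gentle shaking at 37°C for 4–5 h (mid-exponential), adjusted to McFarland 0.5 (1.5 × 10^8 cfu/mL) and diluted 50× in BHI. 50 µL bacteria plus 100 µL of two-fold compound dilutions (top 50 or 200 µM) in BHI were run in duplicate, overnight at 37°C, 5% CO₂. OD620 at 18 h minus 0 h was taken relative to no-compound growth control; MIC90 is 90% turbidity reduction.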

S. pneumoniae [13] = assay: Biofilm inhibition assay; format: cell-based; conditions: range among all tested strains
S. pneumoniae CJ9400 [14] = assay: Broth microdilution assay; format: cell-based; conditions: Streptococcus pneumoniae, CJ9400, 18 h, read-out: 90% minimal inhibitory concentration
[15] = system: S. pneumoniae PN8828 adherence to A549 cells; assay: Adherence inhibition assay on A549 cells; format: cell-based; conditions: Streptococcus pneumoniae, A549, 1.5 h, read-out: concentration giving 50% reduction in adherence levels (AIC50)
S. pneumoniae DSM20566 [16] = assay: Biofilm inhibition assay; format: cell-based; conditions: DSM20566, TSB, 24 h
S. pneumoniae PN8828 [17] = assay: Broth microdilution assay; format: cell-based; conditions: Streptococcus pneumoniae, PN8828, 18 h, read-out: 90% minimal inhibitory concentration
S. pneumoniae CF6937 [18] = assay: Biofilm inhibition assay; format: cell-based; conditions: CF6937, TSB, 24 h
S. pneumoniae BC7326 [19] = assay: Biofilm inhibition assay; format: cell-based; conditions: BC7326, TSB, 24 h
S. pneumoniae DSM20566 [20] = assay: Broth microdilution assay; format: cell-based; conditions: Streptococcus pneumoniae, DSM20566, 18 h, read-out: 90% minimal inhibitory concentration
S. pneumoniae CJ9400 [21] = assay: Minimal bactericidal concentration; format: cell-based; conditions: viability reduced by ≥99.9%
[22] = biological target: recombinant NanA of DSM20566 (Streptococcus pneumoniae, UniProt P62575); format: biochemical, S. pneumoniae; conditions: for mechanism of inhibition: rNanA, Lineweaver-Burk / SigmaPlot analysis
S. pneumoniae PN8828 [23] = assay: Biofilm inhibition assay; format: cell-based; conditions: PN8828, TSB, 24 h
S. pneumoniae BC7326 [24] = assay: Minimal bactericidal concentration; format: cell-based; conditions: viability reduced by ≥99.9%
S. pneumoniae DSM14378 [25] = assay: Minimal bactericidal concentration; format: cell-based; conditions: viability reduced by ≥99.9%
[26] = system: pneumococcal NA of strain D39; assay: Lectin-based hemagglutination; format: cell-based, S. pneumoniae
S. pneumoniae CF8919 [27] = assay: Broth microdilution assay; format: cell-based; conditions: Streptococcus pneumoniae, CF8919, 18 h, read-out: 90% minimal inhibitory concentration
[28] = system: pneumococcal NA of strain CJ9400; assay: Lectin-based hemagglutination; format: cell-based, S. pneumoniae; conditions: minimal NA inhibitory concentration
[29] = system: S. pneumoniae DSM20566 adherence to A549 cells; assay: Adherence inhibition assay on A549 cells; format: cell-based; conditions: Streptococcus pneumoniae, DSM20566, A549, 1.5 h, read-out: concentration giving 50% reduction in adherence levels (AIC50)
A549 cells = assay: Cytotoxicity on confluent A549 cell monolayers; format: cell-based, human; conditions: 12.50 μM, A549, 72 h
How it was run: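 Three-day-old confluent A549 monolayers were exposed to two-fold serial compound dilutions in duplicate for 72 h at 37°C, 5% CO₂. Cells were washed, fixed and crystal violet-stained, and dye was eluted in citrate/HCl/ethanol buffer for OD550. Viability is relative to six untreated controls. CC50 comes from mean dose-response curves of at least three assays. Morphology at 12.5 µM was checked by phase-contrast microscopy.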

S. pneumoniae [30] = assay: Bactericidal activity, studied pneumococci; format: cell-based
S. pneumoniae DSM14378 [31] = assay: Broth microdilution assay; format: cell-based; conditions: Streptococcus pneumoniae, DSM14378, 18 h, read-out: 90% minimal inhibitory concentration
[32] = system: pneumococcal adherence to pulmonary epithelial A549 cells
S. pneumoniae D39 [33] = assay: Minimal bactericidal concentration; format: cell-based; conditions: viability reduced by ≥99.9%
S. pneumoniae D39 [34] = assay: Broth microdilution assay; format: cell-based; conditions: Streptococcus pneumoniae, D39, 18 h, read-out: 90% minimal inhibitory concentration
S. pneumoniae D39 [35] = assay: Biofilm inhibition assay; format: cell-based; conditions: D39, TSB, 24 h
pneumococcal NA = pneumococcal NA (Streptococcus pneumoniae, UniProt P62575); conditions: ref Gut et al., 2011; cited from earlier work
viral NAs = conditions: ref Collins et al., 2008; cited from earlier work

recombinant NanA of DSM20566, sequence (P62575 116-1035 limits assumed): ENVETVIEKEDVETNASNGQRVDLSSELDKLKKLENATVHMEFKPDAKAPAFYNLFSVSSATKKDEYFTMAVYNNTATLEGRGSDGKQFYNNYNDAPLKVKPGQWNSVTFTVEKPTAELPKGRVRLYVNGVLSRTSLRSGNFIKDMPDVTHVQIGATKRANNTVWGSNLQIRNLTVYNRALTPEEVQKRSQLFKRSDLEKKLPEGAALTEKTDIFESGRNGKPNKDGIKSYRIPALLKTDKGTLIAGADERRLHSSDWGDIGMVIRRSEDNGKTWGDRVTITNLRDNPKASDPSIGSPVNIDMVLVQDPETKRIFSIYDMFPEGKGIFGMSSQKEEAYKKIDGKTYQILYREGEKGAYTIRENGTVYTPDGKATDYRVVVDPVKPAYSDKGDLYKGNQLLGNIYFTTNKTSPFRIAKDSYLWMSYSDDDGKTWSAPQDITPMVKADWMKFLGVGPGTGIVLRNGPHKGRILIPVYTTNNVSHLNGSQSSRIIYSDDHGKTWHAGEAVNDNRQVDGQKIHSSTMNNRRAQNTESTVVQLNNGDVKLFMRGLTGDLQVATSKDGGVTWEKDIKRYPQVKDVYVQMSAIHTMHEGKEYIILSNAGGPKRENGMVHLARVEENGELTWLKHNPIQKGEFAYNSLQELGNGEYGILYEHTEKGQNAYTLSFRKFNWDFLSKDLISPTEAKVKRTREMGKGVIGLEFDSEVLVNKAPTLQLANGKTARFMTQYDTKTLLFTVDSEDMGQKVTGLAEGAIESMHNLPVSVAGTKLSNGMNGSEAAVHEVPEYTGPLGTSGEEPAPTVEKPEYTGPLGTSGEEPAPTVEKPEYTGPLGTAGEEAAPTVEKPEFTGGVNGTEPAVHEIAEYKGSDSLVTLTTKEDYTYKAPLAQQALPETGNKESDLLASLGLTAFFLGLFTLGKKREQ
pneumococcal NA, sequence (P62575 54-1006): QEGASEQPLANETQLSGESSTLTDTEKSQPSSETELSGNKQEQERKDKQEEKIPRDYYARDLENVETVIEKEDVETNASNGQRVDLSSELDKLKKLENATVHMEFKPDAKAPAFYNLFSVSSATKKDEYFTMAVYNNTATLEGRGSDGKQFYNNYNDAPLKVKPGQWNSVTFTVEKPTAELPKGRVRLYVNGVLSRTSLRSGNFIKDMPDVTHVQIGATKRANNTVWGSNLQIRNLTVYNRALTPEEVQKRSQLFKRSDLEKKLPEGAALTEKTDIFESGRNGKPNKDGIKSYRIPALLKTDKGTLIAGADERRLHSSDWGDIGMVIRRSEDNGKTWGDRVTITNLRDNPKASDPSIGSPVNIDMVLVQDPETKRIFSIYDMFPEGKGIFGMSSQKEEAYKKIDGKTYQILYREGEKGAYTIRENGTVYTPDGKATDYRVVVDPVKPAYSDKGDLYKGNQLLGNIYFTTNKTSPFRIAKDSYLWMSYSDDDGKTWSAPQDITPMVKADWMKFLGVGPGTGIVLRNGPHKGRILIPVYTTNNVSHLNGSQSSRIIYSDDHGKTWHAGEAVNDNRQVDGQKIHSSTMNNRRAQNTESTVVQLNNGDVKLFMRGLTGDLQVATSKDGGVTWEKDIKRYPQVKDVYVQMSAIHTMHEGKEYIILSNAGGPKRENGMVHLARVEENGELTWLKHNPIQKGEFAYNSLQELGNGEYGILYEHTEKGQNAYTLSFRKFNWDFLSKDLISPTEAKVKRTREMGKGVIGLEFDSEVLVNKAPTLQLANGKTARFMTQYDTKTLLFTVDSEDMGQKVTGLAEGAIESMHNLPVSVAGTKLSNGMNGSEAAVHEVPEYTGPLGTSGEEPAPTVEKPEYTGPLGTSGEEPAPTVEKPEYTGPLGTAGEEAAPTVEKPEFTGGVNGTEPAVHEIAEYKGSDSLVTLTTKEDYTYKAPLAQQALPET

COc1cc2oc(-c3ccc(O)cc3O)c(CC=C(C)C)c(=O)c2c(O)c1/C=C/C(C)C [artocarpin]
90% minimal biofilm inhibitory concentration (S. pneumoniae CJ9400 [1]): 2.97 ± 0.13 µM | Bactericidal concentration (S. pneumoniae DSM20566 [2]): 3.13 ± 0.00 µM | hemolysis at 3 h, 31.6 µM [3]: 20% | concentration at which erythrocytes were lysed (human erythrocytes): b The erythrocytes were lysed in the presence of artocarpin at concentrations higher than 10 µM. | 90% minimal biofilm inhibitory concentration (S. pneumoniae CF8919 [4]): 1.15 ± 0.34 µM | Inhibitory concentration (HA assay) [5]: 7.7 ± 4.0 µM | MIC (S. pneumoniae CF6937 [6]): 3.39 ± 2.1 µM (≈ 1.48 µg/mL) | Bactericidal concentration (S. pneumoniae CF6937 [7]): 3.44 ± 1.53 µM | MIC (S. pneumoniae BC57 [8]): 1.45 ± 0.04 µM (≈ 0.633 µg/mL) | MIC (S. pneumoniae BC7326 [9]): 1.12 ± 0.37 µM (≈ 0.489 µg/mL) | 90% minimal biofilm inhibitory concentration (S. pneumoniae DSM14378 [10]): 2.37 ± 0.67 µM | 90% minimal biofilm inhibitory concentration (S. pneumoniae BC57 [11]): 2.35 ± 0.68 µM | MIC90 (S. pneumoniae [12]): 0.99 to 5.75 µM (≈ 0.432 to 2.51 µg/mL) | mean MBIC90 values (S. pneumoniae [13]): 1.15 to 2.97 µM | MIC (S. pneumoniae CJ9400 [14]): 3.45 ± 2.05 µM (≈ 1.51 µg/mL) | IC50 [15]: 4100 nM | 90% minimal biofilm inhibitory concentration (S. pneumoniae DSM20566 [16]): 2.88 ± 0.07 µM | MIC (S. pneumoniae PN8828 [17]): 0.99 ± 0.48 µM (≈ 0.432 µg/mL) | 90% minimal biofilm inhibitory concentration (S. pneumoniae CF6937 [18]): 2.73 ± 0.27 µM | 90% minimal biofilm inhibitory concentration (S. pneumoniae BC7326 [19]): 2.02 ± 0.62 µM | MIC (S. pneumoniae DSM20566 [20]): 5.58 ± 0.97 µM (≈ 2.44 µg/mL) | Bactericidal concentration (S. pneumoniae CJ9400 [21]): 2.74 ± 0.68 µM | mechanism of inhibition [22]: mixed-type inhibition | 90% minimal biofilm inhibitory concentration (S. pneumoniae PN8828 [23]): 1.40 ± 0.07 µM | Bactericidal concentration (S. pneumoniae BC7326 [24]): 3.32 ± 1.94 µM | Bactericidal concentration (S. pneumoniae DSM14378 [25]): 4.69 ± 1.98 µM | activity in HA assay (in words) ([26]; reference strain D39): no activity | MIC (S. pneumoniae CF8919 [27]): 1.45 ± 0.01 µM (≈ 0.633 µg/mL) | Inhibitory concentration (HA assay) [28]: 2.6 ± 1.1 µM | IC50 [29]: 7500 nM | cytotoxic effect (in words) (A549 cells): no cytotoxic effect | factor of reduction of viability of pneumococci (S. pneumoniae [30]; within 18 h): > 1000 | MIC (S. pneumoniae DSM14378 [31]): 5.75 ± 0.13 µM (≈ 2.51 µg/mL) | effect on A549 cell viability under adherence assay conditions (in words) [32]: did not affect cell viability | Bactericidal concentration (S. pneumoniae D39 [33]): 2.50 ± 0.77 µM | MIC (S. pneumoniae D39 [34]): 1.29 ± 0.31 µM (≈ 0.563 µg/mL) | 90% minimal biofilm inhibitory concentration (S. pneumoniae D39 [35]): 2.22 ± 0.76 µM

CCC(CC)O[C@@H]1C=C(C(=O)O)C[C@H](N)[C@H]1NC(C)=O [oseltamivir, Oseltamivir carboxylate]
90% minimal biofilm inhibitory concentration (S. pneumoniae CJ9400 [1]): > 50 µM | Bactericidal concentration (S. pneumoniae DSM20566 [2]): > 50 µM | 90% minimal biofilm inhibitory concentration (S. pneumoniae CF8919 [4]): > 50 µM | Inhibitory concentration (HA assay) [5]: 2.1 ± 1.3 µM | Bactericidal concentration (S. pneumoniae CF6937 [7]): > 50 µM | 90% minimal biofilm inhibitory concentration (S. pneumoniae DSM14378 [10]): > 50 µM | 90% minimal biofilm inhibitory concentration (S. pneumoniae BC57 [11]): > 50 µM | 90% minimal biofilm inhibitory concentration (S. pneumoniae DSM20566 [16]): > 50 µM | inhibitory potency to pneumococcal NA (in words) (pneumococcal NA): medium | 90% minimal biofilm inhibitory concentration (S. pneumoniae CF6937 [18]): > 50 µM | Ki (viral NAs): 0.32 nM | 90% minimal biofilm inhibitory concentration (S. pneumoniae BC7326 [19]): > 50 µM | Bactericidal concentration (S. pneumoniae CJ9400 [21]): > 50 µM | factor by which inhibitory activity on bacterial NAs is lower than on viral NAs ([22]; compared to viral NAs Ki of 0.32 nM): 1000 | Ki ([22]; rNanA of DSM20566, MUNANA substrate): 230 nM | mechanism of inhibition [22]: competitively inhibited | 90% minimal biofilm inhibitory concentration (S. pneumoniae PN8828 [23]): > 50 µM | Bactericidal concentration (S. pneumoniae BC7326 [24]): > 50 µM | Bactericidal concentration (S. pneumoniae DSM14378 [25]): > 50 µM | Inhibitory concentration (HA assay) ([26]; minimal NA inhibitory concentration, strain D39): 10.0 ± 0.0 µM | Inhibitory concentration (HA assay) [28]: 0.3 ± 0.0 µM | concentration up to which no inhibitory or bactericidal activity was exhibited (S. pneumoniae [30]; maximum tested concentration): > 50 µM | effect on adhesion of pneumococci to A549 cells (in words) ([32]; DSM20566 and PN8828): did not reduce pneumococcal adherence | Bactericidal concentration (S. pneumoniae D39 [33]): > 50 µM | 90% minimal biofilm inhibitory concentration (S. pneumoniae D39 [35]): > 50 µM
